# Experimental data published in publication PMC11491786 (Zoological Research, 2024).
# No end group written: not given here.
# T1: FXIIa (Homo sapiens, UniProt P00748)
# T1 sequence (P00748 373-615 limits assumed): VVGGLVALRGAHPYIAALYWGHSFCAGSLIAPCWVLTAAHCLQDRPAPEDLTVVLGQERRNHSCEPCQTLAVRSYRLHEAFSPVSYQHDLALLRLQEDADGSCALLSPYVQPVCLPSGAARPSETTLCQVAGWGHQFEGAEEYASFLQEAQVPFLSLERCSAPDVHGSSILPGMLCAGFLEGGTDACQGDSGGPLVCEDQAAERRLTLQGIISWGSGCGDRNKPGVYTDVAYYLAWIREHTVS
# T1 sequence (P00748 20-372 partner limits assumed): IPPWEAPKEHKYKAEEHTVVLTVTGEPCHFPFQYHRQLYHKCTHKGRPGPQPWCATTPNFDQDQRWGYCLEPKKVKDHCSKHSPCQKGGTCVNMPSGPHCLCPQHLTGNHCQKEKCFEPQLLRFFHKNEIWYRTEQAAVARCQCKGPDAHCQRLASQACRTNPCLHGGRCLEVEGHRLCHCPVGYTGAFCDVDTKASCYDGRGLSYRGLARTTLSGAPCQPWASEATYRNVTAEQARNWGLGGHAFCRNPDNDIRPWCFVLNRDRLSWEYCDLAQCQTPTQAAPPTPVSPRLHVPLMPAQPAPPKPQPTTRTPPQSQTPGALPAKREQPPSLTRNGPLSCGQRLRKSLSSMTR
# T2: activated factor XII (FXIIa) (UniProt P00748 20-372; P00748 373-615)
# T2 sequence (looked up) 1: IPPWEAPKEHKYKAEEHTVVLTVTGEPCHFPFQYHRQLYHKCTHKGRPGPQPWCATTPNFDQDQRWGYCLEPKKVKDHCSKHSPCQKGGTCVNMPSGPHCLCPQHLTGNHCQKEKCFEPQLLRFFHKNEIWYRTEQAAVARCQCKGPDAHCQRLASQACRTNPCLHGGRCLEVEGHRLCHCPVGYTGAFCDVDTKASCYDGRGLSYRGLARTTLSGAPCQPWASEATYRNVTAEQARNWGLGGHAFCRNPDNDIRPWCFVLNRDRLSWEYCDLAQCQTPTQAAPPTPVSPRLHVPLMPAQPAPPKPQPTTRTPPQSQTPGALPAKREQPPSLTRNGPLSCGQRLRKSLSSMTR
# T2 sequence (looked up) 2: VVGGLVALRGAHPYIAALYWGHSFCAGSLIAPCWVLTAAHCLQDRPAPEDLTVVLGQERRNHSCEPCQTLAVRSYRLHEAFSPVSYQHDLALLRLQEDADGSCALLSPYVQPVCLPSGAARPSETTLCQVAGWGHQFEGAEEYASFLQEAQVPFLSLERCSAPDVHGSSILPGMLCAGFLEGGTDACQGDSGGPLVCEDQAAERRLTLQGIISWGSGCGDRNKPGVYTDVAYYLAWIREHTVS
# Columns and labels:
# [1] = target: T3, PK (Homo sapiens, UniProt P03952); test: SPR, PK over LE6-coupled chip; type: binding
# [2] = system: mouse splenocytes; test: Cytotoxicity assay; type: cell-based; conditions: 12.5 to 200 μg/mL, 8 h, CCK8
# Procedure, shortened: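 Mouse splenocytes were prepared by crushing fresh spleens in PBS and passing them through a 200-mesh sieve. Cells were cultured in RPMI1640 at 37°C, 5% CO2, seeded at 2×10^5 cells/well and given 12 h to settle. Test compound (12.5–200 µg/mL, plus 0) was added for 8 h, followed by CCK-8 for 3 h and an OD450 read. Viability is reported as % of control; n=8–12.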
# [3] = target: T1, FXIIa; test: SPR, FXIIa over LE6-coupled chip; type: binding; conditions: read-out: Kd (dissociation rate constant)
# [4] = system: male C57BL/6 J mice; test: Bleeding assay; type: in vivo, mouse
# Procedure, shortened: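 Dosing 15 min before cutting: test compound at 0.5 or 2 mg/kg i.v., 0.9% saline (control) or heparin sodium 2 500 U/kg (reference). Mice were male C57BL/6J, 6 weeks old, 18–20 g, n=6–7. Tail cut 2 mm from the tip and immersed in sterile saline at 37°C. Bleeding time recorded until blood flow stopped.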
# [5] = system: mouse peritoneal macrophages; test: Cytotoxicity assay; type: cell-based; conditions: 12.5 to 200 μg/mL, 8 h, CCK8
# Procedure, shortened: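 Peritoneal macrophages were elicited in mice with i.p. 3% thioglycollate broth and collected by PBS lavage after 3 days. Cells were cultured in RPMI1640 at 37°C, 5% CO2, seeded at 1×10^6 cells/well and allowed 12 h to adhere. Test compound (12.5–200 µg/mL, plus 0) was added for 8 h, then CCK-8 for 3 h and OD450 read. Viability is expressed as % of control; n=8–12.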
# [6] = target: T1, FXIIa; test: Chromogenic assay, FXIIa; type: biochemical
# [7] = system: HEK 293T cells; test: Cytotoxicity assay; type: cell-based, human; conditions: 12.5 to 200 μg/mL, 8 h, CCK8
# Procedure, shortened: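 HEK 293T cells were grown in DMEM/F-12 with 10% FBS and 1% penicillin-streptomycin at 37°C, 5% CO2. They were seeded at 3×10^4 cells/well and allowed 12 h to adhere. Test compound (12.5–200 µg/mL, plus 0) was added for 8 h. CCK-8 was then added for 3 h and OD450 read. Viability is given as % of untreated control; n=8–12.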
# [8] = system: erythrocytes; test: Hemolysis assay; type: cell-based, human; conditions: up to 200 μg/mL (285 μmol/L), 30 min, 37 °C, PBS pH 7.2, 540 nm
# Procedure, shortened: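 Human blood was centrifuged for 10 min at 3 500 r/min and 25°C. The erythrocytes were resuspended in PBS (0.01 mol/L, pH 7.2) and exposed to test compound (12.5–200 µg/mL, plus 0) or 0.1% Triton X-100 (positive control) for 30 min at 37°C. Samples were spun 5 min at 3 500 r/min and the supernatant A540 read; n=2–3.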
# [9] = target: T3, PK; test: Chromogenic assay, PK; type: biochemical
# Target sequence in this assay (P03952 391-638 limits assumed): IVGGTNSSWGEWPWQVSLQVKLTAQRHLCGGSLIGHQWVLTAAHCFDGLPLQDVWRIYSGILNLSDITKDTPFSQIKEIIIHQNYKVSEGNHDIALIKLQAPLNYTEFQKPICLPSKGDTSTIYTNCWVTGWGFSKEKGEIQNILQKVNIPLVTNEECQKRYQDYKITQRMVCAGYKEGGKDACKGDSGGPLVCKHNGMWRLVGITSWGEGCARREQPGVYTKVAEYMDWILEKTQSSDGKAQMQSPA
# Target sequence in this assay (P03952 20-390 partner limits assumed): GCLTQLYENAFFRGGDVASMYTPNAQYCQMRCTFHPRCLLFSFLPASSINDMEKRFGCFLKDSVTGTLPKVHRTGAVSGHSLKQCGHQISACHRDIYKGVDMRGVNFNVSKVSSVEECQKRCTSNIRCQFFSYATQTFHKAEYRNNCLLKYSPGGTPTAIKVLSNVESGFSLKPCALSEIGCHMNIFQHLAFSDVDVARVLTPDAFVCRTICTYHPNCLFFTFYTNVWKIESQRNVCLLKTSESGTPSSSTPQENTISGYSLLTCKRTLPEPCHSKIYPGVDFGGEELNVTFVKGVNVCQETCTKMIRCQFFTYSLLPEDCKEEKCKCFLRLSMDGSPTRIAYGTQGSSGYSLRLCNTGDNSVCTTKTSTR
# [10] = system: male C57BL/6J mice; test: FeCl3-induced carotid artery thrombosis; type: in vivo, mouse; conditions: 2 500 U/kg i.v., 10% FeCl3, 5 min and 10 min, vs PBS-treated group
# Procedure, shortened: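 Male C57BL/6J mice (6 weeks old, n=6–7) were given i.v. saline (100 µL; control), heparin sodium 2 500 U/kg, or test compound at 0.5 or 2 mg/kg, 5 min before induction, under anaesthesia. Filter paper with 10% (w/v) FeCl3 was applied to the exposed left carotid artery for 30 s. Flow in the region of interest was followed by laser speckle perfusion imaging for 30 min, with images analysed at 5 and 10 min. Occlusion was scored as a red-to-blue change.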
# [11] = system: acute IS patients; conditions: ref Kim, 2019; Simão et al., 2017; cited from earlier work
# [12] = target: T2, activated factor XII (FXIIa); test: cell-based or functional assay
# [13] = target: T2, activated factor XII (FXIIa); test: SPR
# [14] = target: T4, plasma kallikrein (PK) (UniProt P03952 20-390; P03952 391-638); test: SPR
# T4 sequence (P03952 20-390, chain 1 of 2): as the sequence (P03952 20-390 partner limits assumed) above
# T4 sequence (P03952 391-638, chain 2 of 2): as the sequence (P03952 391-638 limits assumed) above
# [15] = target: T2, activated factor XII (FXIIa); test: chromogenic enzyme inhibition assay
# [16] = target: T4, plasma kallikrein (PK); test: chromogenic enzyme inhibition assay
molecule,measurement,setting,value
"LSEEPE [LE6, Leu-Ser-Glu-Glu-Pro-Glu]",kon,[1]; read-out: Ka (association rate constant),1790 M⁻¹ s⁻¹
same,koff,[1]; read-out: Kd (dissociation rate constant),0.0141 s⁻¹
same,toxic effects on proliferation,[2],no toxic effects
same,koff,[3],0.118 s⁻¹
same,bleeding time,"[4]; 0.5 mg/kg i.v., 15 min before tail cut, n=6–7",without notably extending bleeding time
same,bleeding time relative to heparin sodium,[4]; LE6 2 mg/kg i.v. vs heparin sodium 2 500 U/kg i.v.,approximately half that induced by the clinically anticoagulant heparin sodium
same,toxic effects on proliferation,[5],no toxic effects
same,IC50,[6],71 µM
same,inhibition at 285 µM,[6]; read-out: inhibition rate of FXIIa,88.6%
same,toxic effects on proliferation,[7],no toxic effects
same,hemolysis,[8],no hemolytic side effects
same,IC50,[9],~71 µM
heparin sodium,blood flow after FeCl3-induction,[10],increased blood flow at 5 min and 10 min
tissue plasminogen activator [tPA],efficacy in acute IS,[11],efficacious when administered within 4.5 hours of stroke onset
LSEEPE [oligopeptide LE6 (Leu-Ser-Glu-Glu-Pro-Glu)],"FXIIa activity on chromogenic substrate S-2302, IC50",[12],71 µM
same,Kd,[13],46.4 µM
same,Kd,[14],7.88 µM
same,Ki,[15],6.37 µM
same,Ki,[16],44 µM
